Measurements collected from several papers.
Target: Casein kinase I isoform epsilon (CSNK1E, Homo sapiens, UniProt P49674)

Structure (SMILES) | read-out | mode | method | tested at | measurement | result
O=C(NS(=O)(=O)c1ccc(NCC2CCOCC2)c([N+](=O)[O-])c1)c1ccc(N2CCN(Cc3ccc(C(F)(F)F)cc3-c3ccc(Cl)cc3)CC2)cc1Oc1cnc2[nH]ccc2c1 | cell-free assay | – | competition with immobilised ligand | 1 µM | remaining binding | 95%
COc1cc2ncnc(Nc3ccc(Oc4ccccc4)c(C)c3C)c2cc1OC | enzyme activity | inhibitor | – | 1 µM | inhibition | 0%
C[C@@H]1CCN(C(=O)CC#N)C[C@@H]1N(C)c1ncnc2[nH]ccc12 | enzyme activity | inhibitor | – | 0.5 µM | remaining activity | 101%
O=C(Nc1cnn(-c2csc(C(=O)NC3COC3)c2)c1)Nc1c(F)cccc1Cl | enzyme activity | inhibitor | – | 5 µM | remaining activity | 88.6%
N#CCCc1ccc2c(c1)-c1[nH]c3ccc([N+](=O)[O-])cc3c1CC(=O)N2 | cell-free assay | – | – | 0.5 µM | remaining signal | 91.4%
Cn1c2c(Cl)c(Cl)ccc2c2cc(N)[nH]c(=O)c21 | thermal stability | – | DSF | 10 µM | ΔTm | 0.5 °C
CCCCN(CCCC)C(=O)CN1C[C@H](c2cc(OC)c3c(c2)OCO3)[C@@H](C(=O)O)[C@@H]1CC(C)(C)CCC | cell-free assay | – | competition with immobilised ligand | 1 µM | remaining binding | 100%
O=C(NCCCNc1nc(Nc2cccc(NC(=O)N3CCCC3)c2)ncc1I)c1cccs1 | enzyme activity | inhibitor | – | 1 µM | inhibition | -16%
Cc1ccc(NC(=O)c2ccc(CN3CCN(C)CC3)cc2)cc1Nc1nccc(-c2cccnc2)n1 | enzyme activity | inhibitor | – | 0.5 µM | activity vs control | 92.4%
CC(C)(C)c1nc2c(s1)c1nc(N)ncc1c1ccc(NS(=O)(=O)c3c(F)cccc3F)c(F)c12 | enzyme activity | inhibitor | radiometric | 1 µM | remaining activity | 84%
CC/C(=N\NC(=O)NCc1cccc(O)c1)c1ccc(O)c(C)c1O | enzyme activity | inhibitor | – | 0.1 µM | inhibition | 3.6%
O=C(N1CCS(=O)(=O)CC1)N1C[C@H](c2ccc(OC(F)(F)F)cc2)C[C@H](c2nc(C3CC3)no2)C1 | cell-free assay | – | competition with immobilised ligand | 1 µM | remaining binding | 100%
CS(=O)(=O)CCNCc1ccc(-c2ccc3ncnc(Nc4ccc(OCc5cccc(F)c5)c(Cl)c4)c3c2)o1 | enzyme activity | – | – | 0.5 µM | remaining activity | 99.4%
CC(C)(O)[C@H]1CC[C@H](Nc2ccc3ncc(-c4cccc(C(F)(F)F)c4)n3n2)CC1 | enzyme activity | inhibitor | – | 1 µM | remaining activity | 78.5%
Nc1ncnc2occ(-c3ccc(NC(=O)Nc4cc(C(F)(F)F)ccc4F)cc3)c12 | enzyme activity | inhibitor | – | 20 µM | remaining activity | 0.65%
CC1=C(C#N)C(c2ccc3c(c2)c(NC(=O)c2ccccc2C)nn3C)C(C#N)=C(C)N1 | cell-free assay | – | competition with immobilised ligand | 1 µM | remaining binding | 100%
O=C1Nc2ccc(Cl)cc2C1=Cc1cc(Cl)c(O)c(Cl)c1 | enzyme activity | – | – | 0.5 µM | remaining activity | 66.6%
O=C(Nc1cccnn1)N1CC(C/C=C/c2cncc(Oc3ccc(C(F)(F)F)cn3)n2)C1 | cell-free assay | – | competition with immobilised ligand | 1 µM | remaining binding | 100%
Cn1c2c(c3ccccc31)C(C#N)C(C)(C)NC2=O (centres unmarked) | thermal stability | – | DSF | 10 µM | ΔTm | 0.8 °C
O=C1NC(=O)c2cc(Nc3ccc(F)cc3)c(Nc3ccc(F)cc3)cc21 | enzyme activity | inhibitor | – | 0.5 µM | remaining activity | 98%
Cn1c2c(c3ccc(Cl)c(Cl)c31)C(C#N)C(C)(C)NC2=O (centres unmarked) | thermal stability | – | DSF | 10 µM | ΔTm | 1.3 °C
CN(C)CC#Cc1ccc(OCCCc2sc(N3CCc4cccc(C(=O)Nc5nc6ccccc6s5)c4C3)nc2C(=O)O)c(F)c1 | cell-free assay | – | competition with immobilised ligand | 1 µM | remaining binding | 86%
Nc1nc(Nc2ccc(S(N)(=O)=O)cc2)nn1C(=O)c1c(F)cccc1F | cell-free assay | – | – | 0.5 µM | remaining signal | 96.9%
